Measured values as given in ChEMBL document CHEMBL1955770, “Inhibition of S/G2 phase CDK4 reduces mitotic fidelity” (J Biol Chem, 2006).
Calls of active or inactive are those of the source. The calls are words filed in the database; no cut-off is given here.

Experiments:
[1] = target: Insulin-like growth factor 1 receptor (Homo sapiens, UniProt P08069); assay: Inhibition of IGF1R using fluorescent substrate by IMAP assay
In short: (§1)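 Run in-house using IMAP: phosphorylated fluorescent peptide substrate binds preferentially to immobilized metal beads, which quantifies kinase activity. ATP at 3× the Km of each enzyme.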

Insulin receptor = Insulin receptor (Homo sapiens, UniProt P06213); assay: Inhibition of insulin receptor using fluorescent substrate by IMAP assay; in short: as §1
[2] = Inhibition of p38 MAPK using fluorescent substrate by IMAP assay; in short: as §1
[3] = Inhibition of AKT using fluorescent substrate by IMAP assay; in short: as §1
[4] = Cell cycle arrest in Rb-competent human SK-MEL-13 cells assessed as accumulation at sub-diploid phase at 2 uM after 24 hrs by FACS analysis; type: functional
In short: (§2)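 Ethanol-fixed cells stained with propidium iodide/RNase A, DNA content read by FACS, phase and sub-diploid fractions calculated with ModFit.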

[5] = Cell cycle arrest in Rb-competent human SK-MEL-13 cells assessed as accumulation at G2/M phase at 2 uM after 24 hrs by FACS analysis; type: functional; in short: as §2
RKO = assay: Antiproliferative activity against human RKO cells assessed as inhibition of S phase after 48 hrs by MTT assay; type: functional, cell-based
In short: (§3)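 Cells grown in DMEM with 3 mM HEPES and 10% Serum Supreme at 37 °C, 5% CO2. Proliferation read by MTT assay 48 h after drug addition; IC50 given as mean of two separate determinations, each in duplicate.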

NCI-H460 [6] = assay: Antiproliferative activity against human H460a cells assessed as inhibition of S phase after 48 hrs by MTT assay; type: functional, cell-based; conditions: NCI-H460, 48 h; in short: as §3
HeLa [7] = assay: Cell cycle arrest in human HeLa cells assessed as accumulation at S phase at 2 uM treated 2 hr and measured 10 hr post double thymidine-synchrony release using propidium iodide staining by FACS analysis (reference value: 1 %); type: functional
In short: (§4)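 Cells harvested at set times post-release, fixed in 70% ethanol, stained with 5 μg/ml propidium iodide plus 0.5 mg/ml RNase A, and analysed by flow cytometry. Cell-cycle phase fractions calculated by ModFit.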

[8] = Cell cycle arrest in human SK-MEL-13 cells assessed as accumulation at G1 phase at 2 uM treated 1 hr and measured 8 hr post double hydroxyurea-synchrony release using propidium iodide staining by FACS analysis (reference value: 10 %); type: functional, cell-based
In short: (§5)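 SK-Mel-13 cells synchronized with 2 mM hydroxyurea, then treated with 2 μM CDK4 inhibitor or left untreated 1 h after release. Harvested at indicated times post-release, ethanol-fixed, propidium iodide/RNase stained, and DNA content read by FACS. Proportions of G1, S and G2/M cells derived with ModFit.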

[9] = Cell cycle arrest in human SK-MEL-13 cells assessed as accumulation at G2/M phase at 2 uM treated 1 hr and measured 12 hr post double hydroxyurea-synchrony release using propidium iodide staining by FACS analysis (reference value: 50 %); type: functional, cell-based; in short: as §5
A2058 [10] = assay: Cell cycle arrest in human A2058 cells assessed as accumulation at G1 phase at 2 uM treated 1 hr and measured 8 hr post double hydroxyurea-synchrony release using propidium iodide staining by FACS analysis; type: functional
A2058 [11] = assay: Cell cycle arrest in human A2058 cells assessed as accumulation at G2/M phase at 2 uM treated 1 hr and measured 8 hr post double hydroxyurea-synchrony release using propidium iodide staining by FACS analysis (reference value: 48 %); type: functional
A2058 [12] = assay: Cell cycle arrest in human A2058 cells assessed as accumulation at G2/M phase at 2 uM treated 1 hr and measured 10 hr post double hydroxyurea-synchrony release using propidium iodide staining by FACS analysis (reference value: 65 %); type: functional
A2058 [13] = assay: Cell cycle arrest in human A2058 cells assessed as accumulation at S phase at 2 uM treated 1 hr and measured 12 hr post double hydroxyurea-synchrony release using propidium iodide staining by FACS analysis (reference value: 47 %); type: functional
[14] = Cell cycle arrest in human SK-MEL-13 cells assessed as effect on G2/M phase progression at 2 uM treated 6 hr post double hydroxyurea-synchrony release using propidium iodide staining by FACS analysis; type: functional, cell-based
HeLa [15] = assay: Cell cycle arrest at G2 phase in human HeLa cells at 2 uM treated 8 hr and measured 12 hr post-synchrony release using Propidium iodide staining by FACS analysis; type: functional, cell-based
HCT-116 = assay: Toxicity in human HCT116 cells at 8 uM by MTT assay; type: cell-based; conditions: hct-116, 8 µM
SW480 = assay: Toxicity in human SW480 cells at 8 uM by MTT assay; type: cell-based; conditions: sw480, 8 µM
MDA-MB-435 = assay: Toxicity in human MDA-MB-435 cells at 8 uM by MTT assay; type: cell-based; conditions: mda-mb-435, 8 µM
NCI-H460 [16] = assay: Toxicity in human H460a cells at 8 uM by MTT assay; type: cell-based; conditions: nci-h460, 8 µM
HeLa [17] = assay: Decrease in survivin mRNA expression in human HeLa cells at 2 uM measured 8 to 14 hr post thymidine-synchrony release by RT-PCR analysis; type: functional, cell-based
In short: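 Survivin mRNA measured by real-time Taqman RT-PCR on TRIzol-extracted RNA from synchronized, treated HeLa samples, with β-actin as reference. Reaction used 600 nM each primer and 200 nM probe. Cycling: 50 °C for 2 min, 95 °C for 10 min, then 40 cycles of 95 °C for 15 s and 60 °C for 1 min. Values are the average of triplicate determinations.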

HeLa [18] = assay: Cell cycle arrest in human HeLa cells assessed as accumulation at G1 phase at 2 uM treated 6 hr and measured 8 hr post double thymidine-synchrony release using propidium iodide staining by FACS analysis (reference value: 6 %); type: functional
HeLa [19] = assay: Cell cycle arrest in human HeLa cells assessed as accumulation at G1 phase at 2 uM treated 4 hr and measured 10 hr post double thymidine-synchrony release using propidium iodide staining by FACS analysis (reference value: 68 %); type: functional
HeLa [20] = assay: Cell cycle arrest in human HeLa cells assessed as accumulation at G2/M phase at 2 uM treated 6 hr and measured 10 hr post double thymidine-synchrony release using propidium iodide staining by FACS analysis (reference value: 31 %); type: functional; in short: as §4
HeLa [21] = assay: Cell cycle arrest in human HeLa cells assessed as accumulation at G1 phase at 2 uM treated 4 hr and measured 12 hr post double thymidine-synchrony release using propidium iodide staining by FACS analysis (reference value: 81 %); type: functional
HeLa [22] = assay: Cell cycle arrest in human HeLa cells assessed as accumulation at G2/M phase at 2 uM treated 4 hr and measured 12 hr post double thymidine-synchrony release using propidium iodide staining by FACS analysis (reference value: 17 %); type: functional; in short: as §4
A2058 [23] = assay: Cell cycle arrest in human A2058 cells assessed as time taken to reach peak mitosis at 2 uM treated 1 hr and post double hydroxyurea-synchrony release using propidium iodide staining by FACS analysis; type: functional

Chain of Insulin-like growth factor 1 receptor (P08069 31-736 limits assumed): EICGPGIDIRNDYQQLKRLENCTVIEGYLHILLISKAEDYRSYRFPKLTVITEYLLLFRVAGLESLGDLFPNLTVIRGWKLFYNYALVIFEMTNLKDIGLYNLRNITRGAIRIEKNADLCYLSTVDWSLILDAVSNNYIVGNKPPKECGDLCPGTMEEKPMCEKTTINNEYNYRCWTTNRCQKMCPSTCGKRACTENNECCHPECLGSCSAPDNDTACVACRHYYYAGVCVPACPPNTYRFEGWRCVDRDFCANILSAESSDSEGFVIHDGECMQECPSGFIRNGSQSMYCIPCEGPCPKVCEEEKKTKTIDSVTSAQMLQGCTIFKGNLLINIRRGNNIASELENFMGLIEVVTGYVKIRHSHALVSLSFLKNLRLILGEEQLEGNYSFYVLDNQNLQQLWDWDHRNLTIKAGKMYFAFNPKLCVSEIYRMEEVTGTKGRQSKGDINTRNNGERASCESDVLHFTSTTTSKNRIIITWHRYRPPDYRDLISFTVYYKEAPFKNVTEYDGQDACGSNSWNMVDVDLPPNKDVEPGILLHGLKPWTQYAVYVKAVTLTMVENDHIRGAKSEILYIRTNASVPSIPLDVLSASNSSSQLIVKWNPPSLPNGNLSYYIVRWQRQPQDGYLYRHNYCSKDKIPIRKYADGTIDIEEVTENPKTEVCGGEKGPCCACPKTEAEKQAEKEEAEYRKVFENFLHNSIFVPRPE
Chain of Insulin-like growth factor 1 receptor (P08069 741-1367 limits assumed): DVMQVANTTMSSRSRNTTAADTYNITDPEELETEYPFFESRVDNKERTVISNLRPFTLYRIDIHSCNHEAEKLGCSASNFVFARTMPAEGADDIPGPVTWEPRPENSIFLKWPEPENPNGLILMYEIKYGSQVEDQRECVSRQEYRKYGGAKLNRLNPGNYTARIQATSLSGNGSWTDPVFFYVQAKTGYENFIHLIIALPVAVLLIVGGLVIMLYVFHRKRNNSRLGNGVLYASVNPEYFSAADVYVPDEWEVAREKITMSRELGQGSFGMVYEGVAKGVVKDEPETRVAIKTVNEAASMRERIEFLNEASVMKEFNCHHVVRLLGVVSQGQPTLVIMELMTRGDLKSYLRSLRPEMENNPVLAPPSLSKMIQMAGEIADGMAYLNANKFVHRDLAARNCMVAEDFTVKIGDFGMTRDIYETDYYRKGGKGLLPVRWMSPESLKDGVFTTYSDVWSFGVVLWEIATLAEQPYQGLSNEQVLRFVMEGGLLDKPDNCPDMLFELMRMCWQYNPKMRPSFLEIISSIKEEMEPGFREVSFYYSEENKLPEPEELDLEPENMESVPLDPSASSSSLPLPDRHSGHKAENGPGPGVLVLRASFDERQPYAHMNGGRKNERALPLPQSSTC
Chain of Insulin receptor (P06213 28-758 limits assumed): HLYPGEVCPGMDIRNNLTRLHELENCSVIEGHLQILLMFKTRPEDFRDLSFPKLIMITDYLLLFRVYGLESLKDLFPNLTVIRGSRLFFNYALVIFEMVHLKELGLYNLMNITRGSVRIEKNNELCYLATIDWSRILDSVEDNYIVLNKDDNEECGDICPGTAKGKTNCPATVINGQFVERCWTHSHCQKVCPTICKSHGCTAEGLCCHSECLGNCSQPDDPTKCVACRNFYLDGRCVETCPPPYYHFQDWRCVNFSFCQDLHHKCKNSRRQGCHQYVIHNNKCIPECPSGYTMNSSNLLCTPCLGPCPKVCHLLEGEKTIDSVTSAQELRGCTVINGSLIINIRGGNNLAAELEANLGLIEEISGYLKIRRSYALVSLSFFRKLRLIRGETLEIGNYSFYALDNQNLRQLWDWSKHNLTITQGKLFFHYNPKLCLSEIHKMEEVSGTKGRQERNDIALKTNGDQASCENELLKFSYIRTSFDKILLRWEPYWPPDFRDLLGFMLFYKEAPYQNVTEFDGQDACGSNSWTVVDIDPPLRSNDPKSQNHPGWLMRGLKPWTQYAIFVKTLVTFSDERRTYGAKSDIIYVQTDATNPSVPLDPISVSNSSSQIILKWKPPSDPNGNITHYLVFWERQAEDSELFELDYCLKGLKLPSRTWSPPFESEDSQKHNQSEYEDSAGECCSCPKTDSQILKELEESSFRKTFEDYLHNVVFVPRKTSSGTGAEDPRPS
Chain of Insulin receptor (P06213 763-1382 limits assumed): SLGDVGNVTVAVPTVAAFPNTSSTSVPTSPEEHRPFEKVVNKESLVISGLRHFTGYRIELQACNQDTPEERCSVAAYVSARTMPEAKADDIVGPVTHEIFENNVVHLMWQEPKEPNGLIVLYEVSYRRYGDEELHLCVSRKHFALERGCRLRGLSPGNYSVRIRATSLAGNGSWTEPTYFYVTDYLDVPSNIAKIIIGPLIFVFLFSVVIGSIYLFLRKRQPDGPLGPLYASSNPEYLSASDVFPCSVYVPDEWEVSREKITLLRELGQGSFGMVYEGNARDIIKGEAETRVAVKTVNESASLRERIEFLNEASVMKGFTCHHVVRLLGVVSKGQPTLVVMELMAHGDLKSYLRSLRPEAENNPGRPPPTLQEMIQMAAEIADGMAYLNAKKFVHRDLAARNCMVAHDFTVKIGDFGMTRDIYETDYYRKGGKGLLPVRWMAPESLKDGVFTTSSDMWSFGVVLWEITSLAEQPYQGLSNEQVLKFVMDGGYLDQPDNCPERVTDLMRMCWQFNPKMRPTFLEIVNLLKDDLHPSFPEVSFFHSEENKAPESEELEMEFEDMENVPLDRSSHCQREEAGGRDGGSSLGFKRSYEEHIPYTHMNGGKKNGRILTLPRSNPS

SMILES	IC50 [1] [µM]	IC50 (Insulin receptor) [µM]	IC50 [2] [µM]	IC50 [3] [µM]	Activity [4] [%]	Activity [5] [%]	IC50 (RKO) [µM]	IC50 (NCI-H460 [6]) [µM]	Activity (HeLa [7]) [%]	Activity [8] [%]	Activity [9] [%]	Activity (A2058 [10]) [%]	Activity (A2058 [11]) [%]	Activity (A2058 [12]) [%]	Activity (A2058 [13]) [%]	Activity [14]	Activity (HeLa [15])	Activity (HCT-116)	Activity (SW480)	Activity (MDA-MB-435)	other results
COc1cccc(C(=O)c2sc(Nc3ccc(N4CCN(C(C)C)CC4)cc3)nc2N)c1	20	24	> 100	> 200	9	19	0.54	1.14	6	12	77	8	69	57	40	inactive	Active	Toxic	Toxic	Toxic	Activity (NCI-H460 [16]): Toxic; Activity (HeLa [17]): Active; Activity (HeLa [18]): 7%; Activity (HeLa [19]): 12%; Activity (HeLa [20]): 43%; Activity (HeLa [21]): 36%; Activity (HeLa [22]): 62%; Time (A2058 [23]): 10 h
CN1CCN(c2ccc(Nc3nc(N)c(C(=O)c4ccc5c(c4)OCCO5)s3)cc2)CC1	22	71	29	> 200	9	19	1.6	8.12	6	12	77	8	69	57	40	inactive	Active	Toxic	Toxic	Toxic	Activity (NCI-H460 [16]): Toxic; Activity (HeLa [17]): Active; Activity (HeLa [18]): 7%; Activity (HeLa [19]): 12%; Activity (HeLa [20]): 43%; Activity (HeLa [21]): 36%; Activity (HeLa [22]): 62%; Time (A2058 [23]): 10 h
